In ChEMBL document CHEMBL1123194, “Isozyme-specific enzyme inhibitors. 11. L-homocysteine-ATP S-C5' covalent adducts as inhibitors of rat methionine adenosyltransferases” (J Med Chem, 1986) one finds Km and Ki data, which are given here for seven compounds.

“And” between values parts separate entries of the source, which are not always exact repeats. Identical values can stand only once.

A short description of data set [1]: Michaelis constant (KM) was evaluated. It is filed as ADME.
Data set [2] addresses S-adenosylmethionine synthase isoform type-2 (Rattus norvegicus, UniProt P18298). The data set is described as follows: Inhibition constant was evaluated with kidney Methionine adenosyltransferase II form of rat methionine adenosyltransferase, when ATP was the variable substrate (60 uM). Put shortly: (§1)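 Rat MAT-2 and MAT-T, partially purified as described in earlier work. Assayed at 37 °C for 10 min in duplicate in 150 mM KCl, 15 mM MgCl2, 5 mM dithiothreitol, 50 mM Tris-HCl, pH 8.2, with L-[methyl-14C]methionine and MgATP. Six to eight levels of the variable substrate (0.5-4.0 × KM), two inhibitor levels plus no-inhibitor controls. Product captured on phosphocellulose disks and counted by scintillation. Blanks lacked ATP.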

In data set [3] the target is T1, S-adenosylmethionine synthetase (MAT 1 and MAT 2) (Rattus norvegicus, UniProt P13444+P18298). The data set is described as follows: Inhibition constant was evaluated on novikoff hepatoma (MAT-T) form of rat methionine adenosyltransferase, when ATP was the variable substrate (60 uM). It is filed as protein assay. Conditions: in the assay text read “120 uM” for “60 uM”. In short, it runs like this:
as §1

The target in data set [4] is T1, S-adenosylmethionine synthetase (MAT 1 and MAT 2). The data set is described as follows: Inhibition constant was evaluated with kidney (MAT-2) form of rat methionine adenosyltransferase, when methionine was the variable substrate (2 mM). It is filed as protein assay. Put shortly: as §1
Data set [5] has the same target. Kind of data set: Inhibition constant was evaluated on novikoff hepatoma (MAT-T) form of rat methionine adenosyltransferase, when methionine was the variable substrate (2 mM). It is filed as protein assay. Put shortly: as §1

What is called Km is the substrate concentration at which the rate is half of its maximum. The Ki is a dissociation constant, usually derived from enzyme kinetics or from competition with a known ligand.

Chain of S-adenosylmethionine synthase isoform type-2 (P18298 whole entry, canonical isoform): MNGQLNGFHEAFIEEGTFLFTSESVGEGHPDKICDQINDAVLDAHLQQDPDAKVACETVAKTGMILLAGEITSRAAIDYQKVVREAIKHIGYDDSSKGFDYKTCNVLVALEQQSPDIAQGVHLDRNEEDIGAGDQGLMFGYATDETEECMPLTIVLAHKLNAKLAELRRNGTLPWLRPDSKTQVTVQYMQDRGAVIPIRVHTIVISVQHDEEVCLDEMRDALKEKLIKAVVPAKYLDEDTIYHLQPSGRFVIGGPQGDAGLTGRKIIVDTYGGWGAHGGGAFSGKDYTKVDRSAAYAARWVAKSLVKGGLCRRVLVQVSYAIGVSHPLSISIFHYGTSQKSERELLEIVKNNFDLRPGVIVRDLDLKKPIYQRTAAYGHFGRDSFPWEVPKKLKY

As to `Nc1ncnc2c1ncn2[C@@H]1O[C@H](COP(=O)(O)OP(=O)(O)OP(=O)(O)O)[C@@H](O)[C@H]1O`, the Km in data set [1] was 140 µM.
`Nc1ncnc2c1ncn2[C@@H]1O[C@H](C(CP(=O)(O)OP(=O)(O)OP(=O)(O)O)SCCC(N)C(=O)O)[C@@H](O)[C@H]1O` (single isomer, unassigned; epimer 2): the values for the Ki in data set [2], in data set [3] and in data set [4] were 180 µM, 148 µM and 200 µM, respectively.
For `Nc1ncnc2c1ncn2C1OC(CCP(=O)(O)OP(=O)(O)OP(=O)(O)O)[C@@H](O)[C@H]1O` (stereo not given in full), in data set [1], the Km is 75 µM and 310 µM.
Take `Nc1ncnc2c1ncn2[C@@H]1O[C@H](C(CP(=O)(O)OP(=O)(O)OP(=O)(O)O)SCCC(N)C(=O)O)[C@@H](O)[C@H]1O` (single isomer, unassigned; epimer 1): the Ki in data set [2] worked out at 39 µM; in data set [3], 32 µM; in data set [4] it was 62 µM.
As to `CSCC[C@H](N)C(=O)O` [METHIONINE], the Km in data set [1] is 5 µM and 15 µM.
With `Nc1ncnc2c1ncn2[C@@H]1O[C@H](C(CP(=O)(O)OP(=O)(O)OP(=O)(O)O)[S+]([O-])CCC(N)C(=O)O)[C@@H](O)[C@H]1O` (stereo not given in full), the Ki is 140 µM in data set [2] and 81 µM in data set [3].
As for `Nc1ncnc2c1ncn2[C@@H]1O[C@H](C(CP(=O)(O)OP(=O)(O)NP(=O)(O)O)SCCC(N)C(=O)O)[C@@H](O)[C@H]1O` (stereo not given in full), the Ki came out at 38 µM in data set [5], 16 µM in data set [2], 11 µM in data set [3] and 26 µM in data set [4].
